Screening data from PubChem.
Rows were chosen to be rich in hits. Some 4.8% of all compounds tested hit in one or more screens of this group.
NF-kB expr up: compounds increasing NF-kB expression in human neuronal cells | fold change at 12.5 µM | NF-kB reporter expression; active compounds read high | 190,000 compounds, 1.6% hits; in the data active means fold change above about 3.3
FLuc inhib CS: Photinus pyralis luciferase inhibition counter-screen | P08659 | ATPLite firefly luciferase biochemical luminescence, 10 min | inhibition, % at 10 µM | 200,000 compounds, 1.5% hits;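 active means inhibition above about 50% when tested at 10 µM, limit read from the data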
Target sequence (P08659 whole entry, looked up): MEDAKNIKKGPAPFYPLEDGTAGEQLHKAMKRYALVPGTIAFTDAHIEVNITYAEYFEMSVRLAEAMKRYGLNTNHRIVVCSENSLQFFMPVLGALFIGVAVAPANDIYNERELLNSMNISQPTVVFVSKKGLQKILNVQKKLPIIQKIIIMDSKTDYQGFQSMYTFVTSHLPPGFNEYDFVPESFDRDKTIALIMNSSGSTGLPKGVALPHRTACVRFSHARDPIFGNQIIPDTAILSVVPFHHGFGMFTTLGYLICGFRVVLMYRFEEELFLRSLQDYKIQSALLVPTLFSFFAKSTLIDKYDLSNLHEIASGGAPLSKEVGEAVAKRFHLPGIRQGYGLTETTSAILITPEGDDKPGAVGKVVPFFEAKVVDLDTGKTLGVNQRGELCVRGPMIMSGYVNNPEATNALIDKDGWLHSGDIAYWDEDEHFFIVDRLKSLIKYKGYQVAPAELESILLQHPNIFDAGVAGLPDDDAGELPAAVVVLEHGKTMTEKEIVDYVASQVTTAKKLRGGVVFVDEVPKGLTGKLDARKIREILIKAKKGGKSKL
FLuc act counter: affects firefly luciferase, flagging false hits in luciferase stimulation screens | ATPlite luciferase biochemical, luminescence, 10 min; 0 = ATP-free wells, 1 = DMSO control | activation factor at 10 µM | 200,000 tested, under 10 active | AID 1027;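 active means luciferase activation factor, scaled between plate controls, of at least 2 with compound at 10 µM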
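System: Luciferase/luciferin detection reagent, cell-free biochemical luciferase assay | Medium: PBS buffer for ATP | Dosing: Test compounds dosed from 2 mM stocks in 100% DMSO | Timing: 10 min at ambient temperature | Signal: Luminescence measurement of luciferase light output | Evaluation: Luciferase activation, seen as luminescence increase over controls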
APP transl inh: APP translation inhibition; SH-SY5Y APP 5'UTR-luciferase reporter, luminescence; 190,000 compounds, 0.82% hits; AID 1285; inhibition, % at 2 µM;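 active means inhibition above a set limit, derived from the sample mean plus 3 SD, cut at about 45% in these data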
APP 5'UTR act: APP 5'UTR luciferase reporter activation; 190,000 compounds, 1% hits; SH-SY5Y APP 5'UTR luciferase reporter, luminescence; zero percent = DMSO vehicle wells; activation, % at 2 µM;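 active means activation above a set limit, based on mean plus 3 SD of controls, cut at about 140% in these data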
STAT1 activator: activators of IFN-gamma induced STAT1 signaling. NIH 3T3 STAT1-luciferase reporter, luminescence; 100% = IFN-gamma alone, no compound. activation (% of control), % at 5.5 µM. 200,000 compounds, 2.6% hits;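 active means activation above the screen-wide mean activation plus 3 SD, cut at about 130% in these data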;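 further: raw ratio to IFN-gamma control signal so 100% means no change and 0% no light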
STAT1 act conf: STAT1 activation, confirmation assay. 1,200 compounds, 97% hits. NIH 3T3 STAT1-luciferase reporter, IFN-gamma potentiation, luminescence; 100% = IFN-gamma EC80 alone, no compound. activation (% of control), % at 5.7 µM. shares compounds with STAT1 activator;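 active means activation above a set limit carried over from the earlier primary STAT1 screen, cut at about 140% in these data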;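 further: simple ratio to median IFN-gamma plus DMSO wells so 0% means no light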
NFkB act: activates NF-kappaB, counter-screen to STAT1 activators; shares compounds with STAT1 activator; activation (% of control), % at 5.7 µM; AID 1306; HEK293T NF-kB luciferase reporter, TNF-alpha stimulated, luminescence; 100% = TNF-alpha with vehicle only; 1,200 compounds, 43% hits;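 active means activation above the mean of solvent-only control wells plus 3 SD, set per campaign, cut at about 130% in these data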;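 further: TNF-alpha given at a submaximal dose yielding about 80% of full reporter signal; values are well signal over median control so 100% means no change and 0% no light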
STAT3 act 2: activates human STAT3, counter-screen to STAT1 activators. shares compounds with STAT1 activator. U3A cells STAT3-luciferase reporter, IL-6, luminescence; cells lack STAT1; 100 = IL-6 alone, no compound effect. activation (% of control), % at 5.7 µM. 1,200 compounds, 46% hits;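 active means activation above the solvent-only control well mean plus 3 SD, set per plate batch, cut at about 110% in these data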;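 further: 0% = no luminescence and 100% = median IL-6 plus DMSO wells; higher means more STAT3 reporter activation so hits are non-selective activators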
Numbers without * were called inactive; . = no result shown.

SMILES	NF-kB expr up	FLuc inhib CS	FLuc act counter	APP transl inh	APP 5'UTR act	STAT1 activator	STAT1 act conf	NFkB act	STAT3 act 2
Brc1cccc(-c2nnco2)c1	1.1	-5	1	-10	10	95	.	.	.
FC(F)(F)c1cnc2c(-c3ccccc3)n[nH]c2c1	1.8	-2	1	-47	47	161*	137*	110	102
CCCOc1ccc(-c2nc[nH]c2[N+](=O)[O-])cc1	1.1	-7	1.1	-6	6	102	.	.	.
COc1ccccc1NC(=O)CSc1nnc(-c2ccncc2)o1	1.1	0	1	-18	18	106	.	.	.
OCCN1CCN(CC(O)COCc2ccc3c(c2)OCO3)CC1 (stereo not given)	1.1	-7	1.1	11	-11	101	.	.	.
Cc1nc(NC(=O)c2ccc3c(c2)OCO3)ccc1Br	4*	28	0.7	-106	106	156*	169*	127	97
CCc1ccc(NC(=O)c2cnn(-c3ccccc3)c2C)cc1	5.9*	29	0.7	-155	155*	185*	252*	114	87
CCOc1ccc(NC(=O)CNC(=O)COc2ccccc2)cc1	0.99	1	1	-15	15	96	.	.	.
Cc1nc(N)sc1-c1csc(Nc2ccccn2)n1	1	4	1	-72	72	169*	183*	131	129*
Cc1[nH]c(=S)[nH]c(=O)c1CCOc1ccccc1	1	-5	1	-13	13	102	.	.	.
COc1ccc(-c2ccc(-c3noc(-c4ccco4)n3)c(OC)n2)cc1	1.2	-4	1	-14	14	110	.	.	.
CC1N(C)c2cc(NC(=O)c3ccco3)c(P(=O)(Nc3ccc([N+](=O)[O-])cc3)N3CCOCC3)cc2C1(C)C (stereo not given)	0.58	-4	1	7	-7	98	.	.	.
NC(=O)CSc1ccc(-c2ccc(F)cc2)nn1	1.2	1	1	-29	29	102	.	.	.
Cn1cccc1/C=C1\SC(=O)N(c2ccccc2)C1=O	2.8	52*	0.5	-117	117	159*	190*	129	102
c1coc(CNc2ncnc3c2oc2ccccc23)c1	1.8	-1	1	-8	7	85	.	.	.
CCn1cc(C(=O)N2CCc3ccccc32)c(=O)c2cc(S(=O)(=O)N(C)C3CCCCC3)ccc21	0.36	-7	1.1	-17	17	98	.	.	.
O=S(=O)(Nc1nc2ccccc2nc1N1CCc2ccccc2C1)c1ccc(Br)cc1	1.8	46	0.5	-64	64	158*	181*	85	133*
O=C(Nc1ccc(N2CCOCC2)c(Cl)c1)c1cccc(F)c1	5.5*	16	0.8	-109	109	185*	193*	135*	118*
Cc1occc1C(=O)Nc1cc(C(C)(C)C)on1	4.5*	29	0.7	-148	148*	152*	191*	127	122*
CNC(=O)C12CC3CC(CC(Cl)(C3)C1)C2	1.2	-1	1	-15	15	93	.	.	.
O=C(CN1C2CCCC1CC(NC(=O)c1ccccc1)C2)Nc1nccs1 (stereo not given)	1.2	-8	1.1	19	-19	99	.	.	.
CCOC(=O)C1CCCN(C(=O)c2cc(-c3ccccc3)nc3ccccc23)C1 (stereo not given)	1.1	1	1	0	0	87	.	.	.
COc1cccc(C(=O)Nc2cc3c(cc2Cl)OCCCO3)c1	4.3*	65*	0.4	-136	136*	160*	175*	119	98
Cc1ccc(C(=O)Nc2ccc3c(c2)OCO3)o1	2.7	40	0.6	-57	57	122	.	.	.
Cn1nc(C(F)(F)F)c(CNC(=O)C(C)(C)CCl)c1N1CCOCC1	1.1	-7	1.1	4	-4	98	.	.	.
SMILES	NF-kB expr up	FLuc inhib CS	FLuc act counter	APP transl inh	APP 5'UTR act	STAT1 activator	STAT1 act conf	NFkB act	STAT3 act 2
O=C(COC(=O)c1ccccc1NC(=O)C1CC1)c1ccc2c(c1)OCCO2	0.59	72*	0.3	-38	38	159*	170*	105	101
COc1ccc(-c2cc(=NC(CC(C)C)C(=O)O)c3cc(C)ccc3o2)cc1 (stereo not given)	4.3*	11	0.9	-126	126	156*	144*	136*	108
CC(=O)OCCCNc1cc(Sc2ccc(C)cc2)c2nonc2c1[N+](=O)[O-]	1	-1	1	18	-18	95	.	.	.
COc1cccc(NC(=O)/C=C/c2ccccc2[N+](=O)[O-])c1	3.6*	23	0.8	-138	138*	154*	177*	137*	117*
O=[N+]([O-])c1cccnc1NCCc1ccccc1	2.3	2	1	-76	76	151*	163*	129	117*
COc1ccc(NC(=O)c2cc(-c3ccccc3)oc2C)cc1	1.1	0	1	-18	18	101	.	.	.
O=C(OCc1nc2ccccc2s1)c1ccccc1O	2.2	3	1	-26	26	114	.	.	.
COc1cc(/C=N/NC(=O)CN2CCCCC2)ccc1OCc1ccc(Br)cc1	4.5*	-2	1	-134	134	176*	178*	136*	119*
CCn1c(C)nc2cc(C(=O)NNC(=S)Nc3ccccc3)ccc21	1.9	39	0.6	-185	185*	160*	228*	141*	118*
CCCCCC(=O)NNC(=O)c1ccc(-c2ccccc2)cc1	1.3	-8	1.1	-4	4	121	.	.	.
Cc1csc2nc(CSc3ccc(Cl)cc3)cn12	6*	21	0.8	-149	149*	153*	198*	135*	109
Cc1ccc(NC(=O)c2ccn(C)n2)c(Br)c1	7*	47	0.5	-142	142*	155*	198*	116	97
O=C(O)c1ccc(N/N=C/c2cccc(F)c2)cc1	5*	12	0.9	-124	124	161*	203*	102	118*
O=C(NC1CC2CCC(C1)N2C(=O)NCc1ccccc1)NC12CC3CC(CC(C3)C1)C2 (stereo not given)	1.5	-10	1.1	5	-5	88	.	.	.
CC(=O)Oc1ccc2c(=O)c(Oc3ccccc3[N+](=O)[O-])coc2c1	1	0	1	5	-5	101	.	.	.
